# Assay results from different studies.
# Lines come from different studies, so protocols differ.
# Target: Mitogen-activated protein kinase 12 (MAPK12, Homo sapiens, UniProt P53778)
# Residues used in one study (P53778 1-367): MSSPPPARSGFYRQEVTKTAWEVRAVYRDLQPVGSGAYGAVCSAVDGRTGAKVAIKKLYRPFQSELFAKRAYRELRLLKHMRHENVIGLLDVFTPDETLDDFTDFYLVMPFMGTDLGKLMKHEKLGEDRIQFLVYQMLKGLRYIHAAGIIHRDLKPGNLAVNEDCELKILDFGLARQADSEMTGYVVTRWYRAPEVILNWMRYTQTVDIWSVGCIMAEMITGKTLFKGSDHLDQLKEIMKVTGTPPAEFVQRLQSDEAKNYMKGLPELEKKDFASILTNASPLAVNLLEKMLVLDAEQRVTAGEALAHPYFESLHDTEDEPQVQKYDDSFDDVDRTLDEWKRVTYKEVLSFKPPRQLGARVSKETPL
Compound,assay,conditions,endpoint,value
CNC(=O)c1cc(Oc2ccc(NC(=O)Nc3ccc(Cl)c(C(F)(F)F)c3)cc2)ccn1,cell-free assay,0.5 µM,remaining signal,94.2%
COc1cc(Nc2cnc(C#N)c(O[C@H](C)CN(C)C)n2)ncc1-c1cnn(C)c1,"enzyme activity, inhibitor, radiometric",10 µM,remaining activity,109%
C[C@H](c1ccc(F)cc1)N(Cc1cccc(C(=O)O)c1)C(=O)c1cnc2ccccc2c1,"cell-free assay, competition with immobilised ligand",1 µM,remaining binding,65%
CC(C)(C)c1nc2c(s1)c1nc(N)ncc1c1ccc(NS(=O)(=O)c3c(F)cccc3F)c(F)c12,"enzyme activity, inhibitor, radiometric",1 µM,remaining activity,100%
CN1CC(Oc2cnc(C#N)cc2-c2ccn3nc(NC(=O)C4CC4)cc3c2)C1,"enzyme activity, inhibitor",1 µM,inhibition,-1%
Nc1c(C(=O)NCc2ccc(C(=O)NCCCC3CCCCC3)cc2)cnn1-c1ccccc1,"cell-free assay, competition with immobilised ligand",0.1 µM,remaining binding,100%
Cc1cc(NC(=O)c2cccc3cc(-c4cccc5[nH]nc(N)c45)ccc23)ccc1F,"enzyme activity, inhibitor",0.1 µM,activity vs control,83%
Cc1cnc(NC2CCOCC2)nc1-n1cnc(C(=O)NC(CN)c2cc(F)cc(Cl)c2)c1 (stereo not shown),"enzyme activity, inhibitor, radiometric",1 µM,remaining activity,48%
CCOc1cc(-c2nncn2C)ccc1Nc1ncc2cc(C)nc(NCC(C)(C)C)c2n1,"enzyme activity, inhibitor, FRET",1 µM,inhibition,< 15%
Cc1c(NC(=O)c2cc(C(N)=O)nc3cc(F)ccc23)c(C(F)(F)F)nn1Cc1ccc(C(C)(C)C)cc1,"cell-free assay, competition with immobilised ligand",1 µM,remaining binding,56%
CC1CCCN1c1nccc(-c2cnn3ncccc23)n1 (stereo not shown),binding,1 µM,remaining binding,90%
CCN(CC)CCNC(=O)c1c(C)[nH]c(/C=C2\C(=O)Nc3ccc(F)cc32)c1C,"enzyme activity, inhibitor",10 µM,inhibition,-3%
CC(C)(C)C(=O)c1sc(NC2CCCCC2)nc1N,"enzyme activity, inhibitor",10 µM,remaining activity,89%
CCS(=O)(=O)c1cc2cc(C[C@](O)(CC(C)(C)c3ccc(F)cc3C(N)=O)C(F)(F)F)[nH]c2cn1,"cell-free assay, competition with immobilised ligand",1 µM,remaining binding,100%
Oc1cccc(-c2nc(N3CCOCC3)c3oc4ncccc4c3n2)c1,"enzyme activity, inhibitor",10 µM,remaining activity,76%
Cc1nccc(COC(=O)N2C[C@@H]3[C@@H](CNC(=O)c4ccc5[nH]nnc5c4)[C@@H]3C2)n1,"cell-free assay, competition with immobilised ligand",1 µM,remaining binding,79%
O=C(Nc1cnn(-c2csc(C(=O)NC3COC3)c2)c1)Nc1ccccc1Cl,"enzyme activity, inhibitor",5 µM,remaining activity,99.4%
CCOC(=O)c1cc2cc(-c3cc(C(=O)NCc4ccc(C(=O)O)cc4)nn3C)ccc2[nH]1,"cell-free assay, competition with immobilised ligand",0.1 µM,remaining binding,77%
Oc1cccc(-c2nc(N3CCOCC3)c3oc4ncccc4c3n2)c1,cell-free assay,0.5 µM,remaining signal,93.4%
